Results from different studies.
Each line is one published result; the experiments were not run side by side. pIC50: −log10 of the molar value.
HDAC2: Histone deacetylase 2 (HDAC2, Homo sapiens, UniProt Q92769)
PPO3: PPO3 (Agaricus bisporus, UniProt C7FF04)
HTR2A: 5-hydroxytryptamine receptor 2A (HTR2A, Homo sapiens, UniProt P28223)

Structure (SMILES)	target	observed	mode	method	pIC50
Nc1ccccc1NC(=O)c1ccc(CNc2ccc(NC3=C(Cl)C(=O)c4cccnc4C3=O)cc2)cc1	HDAC2	enzyme activity	inhibitor		6.38
O=C(NO)c1cncc(OS(=O)(=O)Oc2ccc(-n3ccnc3)cc2)c1	HDAC2	enzyme activity	inhibitor	fluorescence	5.86
Nc1nc(-c2ccc(F)cc2)cc(-c2ccc(-c3cc(-c4ccc(F)cc4)nc(N)n3)cc2)n1	PPO3	enzyme activity	inhibitor	absorbance	4.34
CC(C)C(N)CCN(C)C(=O)C(=O)Nc1cc2ccccc2cc1Cl (stereo not drawn)	HTR2A	calcium signal	antagonist		4.80
O=C(NO)c1cncc(OS(=O)(=O)Oc2ccc(C(F)(F)F)cc2)c1	HDAC2	enzyme activity	inhibitor	fluorescence	5.25
c1ccc(O[C@H]2CCN(Cc3ccc(-c4ccn[nH]4)o3)C2)cc1	HTR2A	calcium signal	antagonist		5.28
Nc1ccc(-c2cc(-c3ccc(-c4cc(-c5ccc(N)cc5)nc(N)n4)cc3)nc(N)n2)cc1	PPO3	enzyme activity	inhibitor	absorbance	4.91
CN(C(=O)c1cn[nH]n1)C1CCN(CCc2cccc(Cl)c2Cl)C1 (stereo not drawn)	HTR2A	calcium signal	antagonist		6.04
C#Cc1ccc2c(=O)[nH]nc(Cc3ccc(F)c(C(=O)N4CCN(C(=O)C=C)CC4)c3)c2c1	Poly [ADP-ribose] polymerase 1 (PARP1, Homo sapiens, UniProt P09874)	enzyme activity	inhibitor		6.07
CCc1c(C)nc(-c2ccc(Cl)s2)nc1Nc1ccc(CC(=O)O)cc1	cGMP-specific 3',5'-cyclic phosphodiesterase (PDE5A, Homo sapiens, UniProt O76074)	enzyme activity	inhibitor	FP	~3.81
NCC1Cc2cc(F)ccc2N(C(=O)Cc2cc(F)ccc2Br)C1 (stereo not drawn)	HTR2A	calcium signal	antagonist		5.94
Nc1nc(-c2ccccc2)cc(-c2ccc(-c3cc(-c4ccccc4)nc(N)n3)cc2)n1	PPO3	enzyme activity	inhibitor	absorbance	4.06
